Assay results pooled from the literature.
Lines come from different studies, so protocols differ.
Target: Vascular endothelial growth factor receptor 2 (KDR, Homo sapiens, UniProt P35968)

`CCC(=O)N[C@@H]1CC[C@H](C(=O)N(C)c2ccc(-c3nc4ccccc4o3)cc2)C1` has a remaining binding of 77% (cell-free assay, competition with immobilised ligand; 1 µM).
`C[C@@H]1CN(c2ccc3ncc(-c4ccc5[nH]nc(C6CC6)c5c4)n3n2)C[C@H](C)O1` has a remaining binding of 100% (binding, competition with immobilised ligand; 0.5 µM).
The remaining binding of `CN(c1nccc(-c2cnn3ncccc23)n1)C1CC1` is reported as 100% (binding; 1 µM).
With `FC(F)(F)Oc1cccc(-c2cnc3ccc(-c4ccncc4)nn23)c1` the remaining binding was 18% (cell-free assay, competition with immobilised ligand; 5 µM).
With `N[C@@H]1CCN(c2nccc(-c3cnn4ncccc34)n2)C1` the remaining binding was 100% (binding; 1 µM).
With `COc1cnc(Nc2cccc(S(N)(=O)=O)c2)nc1N1CCN(c2ccccc2)C(=O)C1` the remaining binding was 100% (binding, competition with immobilised ligand; 1 µM).
The remaining binding of `CN(C)C(=O)Cn1cc(-c2nc(C3(c4ccc(-c5cnc(N)nc5)cc4)CC3)no2)cn1` is reported as 70% (cell-free assay, competition with immobilised ligand; 1 µM).
The remaining binding of `O=C(c1ccc(Nc2ncc(Cl)c(-c3cc4ccccc4s3)n2)cc1)N1CCC(N2CCCC2)CC1` is reported as 12% (binding, competition with immobilised ligand; 1 µM).
`Cc1cc(-n2nc(Cc3cc(F)cc(C(F)(F)F)c3)nc2C)ccc1C(N)=O` has a remaining binding of 100% (cell-free assay, competition with immobilised ligand; 1 µM).
The remaining binding of `c1cncc(-c2cccc(Nc3nccc(NC4CCCCC4)n3)c2)c1` is reported as 69% (binding, competition with immobilised ligand; 10 µM).
`O=C(NCCCN1CCOCC1)c1ccc(Nc2ncc(Cl)c(-c3ccc(Cl)s3)n2)cc1` has a remaining binding of 13% (binding, competition with immobilised ligand; 1 µM).
With `N#CC1(c2ccccn2)CCN(Cc2cc(C(=O)N3CCCC3)c(=O)n3ccccc23)CC1` the remaining binding was 92% (cell-free assay, competition with immobilised ligand; 1 µM).
`CN(CCCC(F)(F)F)c1nccc(-c2cnn3ncccc23)n1` has a remaining binding of 100% (binding; 1 µM).
For `CCCOc1ccc([C@@H]2[C@@H](C(=O)O)[C@H](c3ccc4c(c3)OCO4)CN2CC(=O)Nc2c(CC)cccc2CC)cc1`, the remaining binding was 72% (cell-free assay, competition with immobilised ligand; 1 µM).
The remaining binding of `C[C@@H](c1ccc(-n2cnc3c(N)ncnc32)cc1)N1CCc2nn(C)c(Cc3ccccc3)c2C1=O` is reported as 69% (binding, competition with immobilised ligand; 0.1 µM).
For `O=C(c1ccc(Nc2ncc(Cl)c(-c3ccc(Cl)s3)n2)cc1)N1CCC(N2CCCC2)CC1`, the remaining binding was 2.2% (binding, competition with immobilised ligand; 1 µM).
`Nc1cnc(N2CCc3cc(S(=O)(=O)Nc4c(F)cc(Cl)cc4F)cc(N4CCCC4=O)c32)nc1` has a remaining binding of 81% (cell-free assay, competition with immobilised ligand; 1 µM).
`N#Cc1ccccc1CSc1nnc2c(n1)[nH]c1ccccc12` gave a remaining binding of 95% (binding, competition with immobilised ligand; 10 µM).
With `C[C@@H]1CCN(c2nccc(-c3cnn4ncccc34)n2)C1` the remaining binding was 87% (binding; 1 µM).
The remaining binding of `CC(C)CC(=O)N1CCc2nc(-c3ccc(Br)cc3)nc(N(C)Cc3ccccc3)c2C1` is reported as 100% (cell-free assay, competition with immobilised ligand; 0.1 µM).
`Nc1ncc2c(n1)-c1c([nH]c3ccc(C#CC4CC4)cc13)CCCC2` gave a remaining binding of 90% (binding, competition with immobilised ligand; 1 µM).
`CN(C)c1ncc(F)c(-c2cnn3ncccc23)n1` has a remaining binding of 75% (binding; 1 µM).
With `O=C(Nc1c[nH]nc1C(=O)NC1CCNCC1)c1cc(F)cc(F)c1` the remaining binding was 93% (binding, competition with immobilised ligand; 1 µM).
The remaining binding of `c1cnn2ncc(-c3ccnc(N4CCC45COC5)n3)c2c1` is reported as 67% (binding; 1 µM).
The remaining binding of `O=C(Nc1cnc(Oc2ccc(F)cc2)nc1)N1CCc2ncccc2[C@@H]1c1ccc(F)cc1` is reported as 88% (cell-free assay, competition with immobilised ligand; 1 µM).
